Source: ChEMBL document CHEMBL1687901 (J Med Chem, 2011)
≈ marks a conversion by molar mass, not a printed value.

Assays:
Format in all cases: functional
[1] = system: Klebsiella pneumoniae; assay: Antibacterial activity against Klebsiella pneumoniae ATCC 13883 by CLSI M07-A8 method
[2] = system: Staphylococcus aureus; assay: Antibacterial activity against tetracycline-resistant Staphylococcus aureus isolate 161 harboring tet(M) gene by CLSI M07-A8 method
Outline: (§1)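 MICs were determined by CLSI broth microdilution in freshly prepared cation-adjusted Mueller Hinton broth, kept at 4 °C before use. Defibrinated horse blood was added as appropriate. Runs met QC ranges for comparator antibiotics with ATCC quality control strains.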

[3] = system: Escherichia coli; assay: Antibacterial activity against Escherichia coli ATCC 25922 by CLSI M07-A8 method
[4] = system: Escherichia coli; assay: Antibacterial activity against tetracycline-resistant Escherichia coli isolate 155 harboring tet(A) gene by CLSI M07-A8 method
Outline: as §1, with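 “appropriate. The highest concentration tested was 32 μg/mL.” for “appropriate.”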

[5] = system: Staphylococcus aureus; assay: Antibacterial activity against tetracycline-resistant Staphylococcus aureus isolate 158 harboring tet(K) gene by CLSI M07-A8 method; outline: as §1
[6] = system: Streptococcus pneumoniae; assay: Antibacterial activity against tetracycline-resistant Streptococcus pneumoniae isolate 160 harboring tet(M) gene by CLSI M07-A8 method; outline: as §1
[7] = system: Staphylococcus aureus; assay: Antibacterial activity against wild type Staphylococcus aureus Smith ATCC 13709 by CLSI M07-A8 method
[8] = system: Streptococcus pneumoniae; assay: Antibacterial activity against Streptococcus pneumoniae ATCC 49619 by CLSI M07-A8 method
[9] = system: Escherichia coli; assay: Inhibition of protein synthesis in Escherichia coli S30 extract by coupled transcription/translation assay
Outline: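 Coupled transcription/translation used an E. coli S30 extract with a firefly luciferase reporter. Compounds were diluted in water and tested as a three-point titration in duplicate. Reactions ran 1 h at 37 °C and were stopped on ice for 5 min, then luciferase substrate was added and luminescence read. Percent inhibition was calculated against uninhibited controls averaged per plate, and IC50 derived.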

| Compound | MIC [1] | MIC [2] | MIC [3] | MIC [4] | MIC [5] | MIC [6] | MIC [7] | MIC [8] | IC50 [9] |
| --- | --- | --- | --- | --- | --- | --- | --- | --- | --- |
| CN(C)[C@@H]1C(O)=C(C(N)=O)C(=O)[C@@]2(O)C(O)=C3C(=O)c4c(O)cnc(Cl)c4C[C@H]3C[C@@H]12.Cl | 4 µg/mL | 32 µg/mL | 2 µg/mL | > 32 µg/mL | 32 µg/mL | 32 µg/mL | 1 µg/mL | 1 µg/mL |  |
| CN(C)[C@@H]1C(O)=C(C(N)=O)C(=O)[C@@]2(O)C(O)=C3C(=O)c4c(O)cnc(F)c4C[C@H]3C[C@@H]12.Cl | 0.5 µg/mL | 8 µg/mL | 0.25 µg/mL | > 32 µg/mL | 8 µg/mL | 8 µg/mL | 0.063 µg/mL | 0.016 µg/mL |  |
| CN(C)CCNc1nc(Cl)c2c(c1O)C(=O)C1=C(O)[C@]3(O)C(=O)C(C(N)=O)=C(O)[C@@H](N(C)C)[C@@H]3C[C@@H]1C2.Cl | 8 µg/mL | 4 µg/mL | 4 µg/mL | 32 µg/mL | 1 µg/mL | 2 µg/mL | 2 µg/mL | 0.5 µg/mL |  |
| CN(C)[C@@H]1C(O)=C(C(N)=O)C(=O)[C@@]2(O)C(O)=C3C(=O)c4c(O)c(NCC(C)(C)CN5CCCC5)nc(Cl)c4C[C@H]3C[C@@H]12.Cl | 4 µg/mL | 2 µg/mL | 2 µg/mL | 8 µg/mL | 0.125 µg/mL | 0.25 µg/mL | 0.5 µg/mL | 0.031 µg/mL |  |
| CN(C)CC(C)(C)CNc1nc(F)c2c(c1O)C(=O)C1=C(O)[C@]3(O)C(=O)C(C(N)=O)=C(O)[C@@H](N(C)C)[C@@H]3C[C@@H]1C2.Cl | 2 µg/mL | 2 µg/mL | 1 µg/mL | 8 µg/mL | 0.5 µg/mL | 1 µg/mL | 1 µg/mL | 0.5 µg/mL |  |
| CCCc1nc(Cl)c2c(c1O)C(=O)C1=C(O)[C@]3(O)C(=O)C(C(N)=O)=C(O)[C@@H](N(C)C)[C@@H]3C[C@@H]1C2.Cl | 32 µg/mL | 4 µg/mL | > 32 µg/mL | > 32 µg/mL | 4 µg/mL | 4 µg/mL | 1 µg/mL | 1 µg/mL |  |
| Cc1nc(Cl)c2c(c1O)C(=O)C1=C(O)[C@]3(O)C(=O)C(C(N)=O)=C(O)[C@@H](N(C)C)[C@@H]3C[C@@H]1C2.Cl | 8 µg/mL | 8 µg/mL | 8 µg/mL | > 32 µg/mL | 16 µg/mL | 8 µg/mL | 2 µg/mL | 0.5 µg/mL |  |
| CN(C)[C@@H]1C(O)=C(C(N)=O)C(=O)[C@@]2(O)C(O)=C3C(=O)c4c(O)c(-c5ccccc5)nc(Cl)c4C[C@H]3C[C@@H]12.Cl | > 32 µg/mL | 2 µg/mL | > 32 µg/mL | > 32 µg/mL | 1 µg/mL | 8 µg/mL | 1 µg/mL | 8 µg/mL |  |
| CCCNc1nc(N(C)C)c2c(c1O)C(=O)C1=C(O)[C@]3(O)C(=O)C(C(N)=O)=C(O)[C@@H](N(C)C)[C@@H]3C[C@@H]1C2.Cl.Cl | > 32 µg/mL | > 32 µg/mL | 32 µg/mL | > 32 µg/mL |  | > 32 µg/mL |  | 8 µg/mL | 3.4 µg/mL |
| CNc1nc(Cl)c2c(c1O)C(=O)C1=C(O)[C@]3(O)C(=O)C(C(N)=O)=C(O)[C@@H](N(C)C)[C@@H]3C[C@@H]1C2.Cl.Cl.Cl | 0.5 µg/mL | 1 µg/mL | 0.125 µg/mL | 32 µg/mL | 2 µg/mL | 4 µg/mL | 0.016 µg/mL | 0.016 µg/mL |  |
| CC(C)Nc1nc(Cl)c2c(c1O)C(=O)C1=C(O)[C@]3(O)C(=O)C(C(N)=O)=C(O)[C@@H](N(C)C)[C@@H]3C[C@@H]1C2.Cl.Cl.Cl | 32 µg/mL | 4 µg/mL | 32 µg/mL | > 32 µg/mL | 2 µg/mL | 16 µg/mL | 1 µg/mL | 2 µg/mL |  |
| CC(C)CCNc1nc(Cl)c2c(c1O)C(=O)C1=C(O)[C@]3(O)C(=O)C(C(N)=O)=C(O)[C@@H](N(C)C)[C@@H]3C[C@@H]1C2.Cl.Cl.Cl | > 32 µg/mL | 2 µg/mL | > 32 µg/mL | > 32 µg/mL | 0.25 µg/mL | 32 µg/mL | 0.25 µg/mL | 8 µg/mL |  |
| COCCNc1nc(Cl)c2c(c1O)C(=O)C1=C(O)[C@]3(O)C(=O)C(C(N)=O)=C(O)[C@@H](N(C)C)[C@@H]3C[C@@H]1C2.Cl.Cl.Cl | 4 µg/mL | 4 µg/mL | 1 µg/mL | 32 µg/mL | 1 µg/mL | 4 µg/mL | 0.031 µg/mL | 0.063 µg/mL |  |
| Cc1ncc2c(c1O)C(=O)C1=C(O)[C@]3(O)C(=O)C(C(N)=O)=C(O)[C@@H](N(C)C)[C@@H]3C[C@@H]1C2.Cl.Cl | 8 µg/mL | 32 µg/mL | 8 µg/mL | > 32 µg/mL | 32 µg/mL | 16 µg/mL | 4 µg/mL | 1 µg/mL |  |
| CCCc1nc(N(C)C)c2c(c1O)C(=O)C1=C(O)[C@]3(O)C(=O)C(C(N)=O)=C(O)[C@@H](N(C)C)[C@@H]3C[C@@H]1C2.Cl.Cl | 16 µg/mL | 2 µg/mL | 16 µg/mL | > 32 µg/mL | 1 µg/mL | 2 µg/mL | 1 µg/mL | 1 µg/mL |  |
| CN(C)[C@@H]1C(O)=C(C(N)=O)C(=O)[C@@]2(O)C(O)=C3C(=O)c4c(O)cncc4C[C@H]3C[C@@H]12.Cl.Cl | 1 µg/mL | 32 µg/mL | 0.5 µg/mL | > 32 µg/mL | 16 µg/mL | 32 µg/mL | 1 µg/mL | 0.25 µg/mL |  |
| COc1ncc(O)c2c1C[C@H]1C[C@H]3[C@H](N(C)C)C(O)=C(C(N)=O)C(=O)[C@@]3(O)C(O)=C1C2=O.Cl.Cl | 1 µg/mL | 8 µg/mL | 0.25 µg/mL | > 32 µg/mL | 4 µg/mL | 16 µg/mL | 0.125 µg/mL | 0.063 µg/mL |  |
| CC(C)OCCNc1nc(Cl)c2c(c1O)C(=O)C1=C(O)[C@]3(O)C(=O)C(C(N)=O)=C(O)[C@@H](N(C)C)[C@@H]3C[C@@H]1C2.Cl.Cl.Cl | 16 µg/mL | 2 µg/mL | 8 µg/mL | > 32 µg/mL | 0.25 µg/mL | 4 µg/mL | 0.5 µg/mL | 0.031 µg/mL |  |
| CN(C)[C@@H]1C(O)=C(C(N)=O)C(=O)[C@@]2(O)C(O)=C3C(=O)c4c(O)cnc(-c5ccccc5)c4C[C@H]3C[C@@H]12.Cl.Cl | 2 µg/mL | 32 µg/mL | 0.5 µg/mL | > 32 µg/mL | 1 µg/mL | 4 µg/mL | 0.063 µg/mL | 0.031 µg/mL |  |
| CCNc1nc(Cl)c2c(c1O)C(=O)C1=C(O)[C@]3(O)C(=O)C(C(N)=O)=C(O)[C@@H](N(C)C)[C@@H]3C[C@@H]1C2.Cl.Cl.Cl | 2 µg/mL | 1 µg/mL | 0.5 µg/mL | 16 µg/mL | 0.5 µg/mL | 4 µg/mL | 0.031 µg/mL | 0.031 µg/mL |  |
| CC(C)CNc1nc(Cl)c2c(c1O)C(=O)C1=C(O)[C@]3(O)C(=O)C(C(N)=O)=C(O)[C@@H](N(C)C)[C@@H]3C[C@@H]1C2.Cl.Cl.Cl | > 32 µg/mL | 1 µg/mL | 16 µg/mL | > 32 µg/mL | 0.5 µg/mL | 8 µg/mL | 0.5 µg/mL | 1 µg/mL |  |
| CN(C)[C@@H]1C(O)=C(C(N)=O)C(=O)[C@@]2(O)C(O)=C3C(=O)c4c(cnc(-c5ccccc5)c4O)C[C@H]3C[C@@H]12.Cl.Cl | 32 µg/mL | 8 µg/mL | 16 µg/mL | > 32 µg/mL | 16 µg/mL | 8 µg/mL | 4 µg/mL | 2 µg/mL |  |
| Cc1ncc(O)c2c1C[C@H]1C[C@H]3[C@H](N(C)C)C(O)=C(C(N)=O)C(=O)[C@@]3(O)C(O)=C1C2=O.Cl.Cl | 1 µg/mL | 32 µg/mL | 1 µg/mL | > 32 µg/mL | 0.5 µg/mL | > 32 µg/mL | 1 µg/mL | 0.25 µg/mL |  |
| CCCNc1nc(Cl)c2c(c1O)C(=O)C1=C(O)[C@]3(O)C(=O)C(C(N)=O)=C(O)[C@@H](N(C)C)[C@@H]3C[C@@H]1C2.Cl.Cl.Cl | 8 µg/mL | 1 µg/mL |  | 16 µg/mL | 0.5 µg/mL | 4 µg/mL | 0.063 µg/mL | 0.25 µg/mL | 5.3 µg/mL |
| CN(C)c1ccc(O)c2c1C[C@H]1C[C@H]3[C@H](N(C)C)C(O)=C(C(N)=O)C(=O)[C@@]3(O)C(O)=C1C2=O [MINOCYCLINE] |  | 16 µg/mL (≈ 35 µM) | 0.5 µg/mL (≈ 1.09 µM) | 8 µg/mL (≈ 17.5 µM) | 0.25 µg/mL (≈ 0.546 µM) | 8 µg/mL (≈ 17.5 µM) | 0.125 µg/mL (≈ 0.273 µM) | < 0.016 µg/mL |  |
| CN(C)c1cc(CNCC(C)(C)C)c(O)c2c1C[C@H]1C[C@H]3[C@H](N(C)C)C(O)=C(C(N)=O)C(=O)[C@@]3(O)C(O)=C1C2=O [OMADACYCLINE] | 2 µg/mL (≈ 3.59 µM) | 2 µg/mL (≈ 3.59 µM) | 2 µg/mL (≈ 3.59 µM) | 16 µg/mL (≈ 28.7 µM) | 0.25 µg/mL (≈ 0.449 µM) | 0.125 µg/mL (≈ 0.225 µM) | 0.5 µg/mL (≈ 0.898 µM) | 0.031 µg/mL (≈ 0.0557 µM) |  |
